Active and inactive are the calls of the source. No cut-off for these calls is given here.
Key:
[1] = species on record: Canis familiaris; assay: Renal blood flow was measured in dogs; Highly significant activity; format: functional, organism-based; conditions: Canis lupus familiaris; Kidney
[2] = species on record: Canis familiaris; assay: Renal vascular resistance was calculated as the ratio of the mean arterial blood pressure / mean renal blood flow; I=Inactive; format: functional, organism-based; conditions: Canis lupus familiaris
[3] = tested on: Canis familiaris; assay: Compound was evaluated for determining renal vascular resistance(iv) in dogs; format: functional, Canis lupus familiaris
In short: (§1)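 Secondary renal screen in anesthetized dogs: cumulative dose-response by infusing drug at progressively increasing rates, 5 min per dose level. RVR ED15 is the average minimum cumulative dose lowering RVR by 15%; maximum effect is the average maximum % fall in RVR. Selectivity ratios are separations between RVR ED15 and doses giving 30% change in iliac vascular resistance, 20% in MABP, 20% in HR.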

[4] = species on record: Canis familiaris; assay: Compound was evaluated for average maximum percent decrease in renal vascular resistance in dogs; format: functional, Canis lupus familiaris; in short: as §1
[5] = species on record: Rattus norvegicus; assay: Adenylase cyclase activity in rat striatal membranes at the concentration of 10e-5; format: functional; conditions: Striatum, Membrane
[6] = species on record: Rattus norvegicus; assay: Adenylase cyclase activity in rat striatal membranes at the concentration of 10e-6; format: functional; conditions: Striatum, Membrane
[7] = tested on: Rattus norvegicus; assay: Central dopaminergic activity against contralateral rotation(1000) in lesioned rats at the dose of 10 mg/kg (p.o.) in 2 h; format: functional; conditions: route oral
In short: (§2)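 Oral dosing in rats with substantia nigra lesions, scoring contralateral rotations. RD1000 is the minimum dose producing 1000 turns in 2 h.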

[8] = tested on: Rattus norvegicus; assay: Central dopaminergic activity for minimum concentration which produced 500 rotations(ip) in 2 h; format: functional
In short: (§3)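 Rats with substantia nigra lesions scored for contralateral rotation after intraperitoneal dosing (routine), oral dosing for selected compounds, or intracaudal administration for intrinsic activity. RD500 and RD1000 are the minimum doses giving 500 and 1000 turns, respectively, in 2 h.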

[9] = Selectivity ratio of compound as ED15 relative to heart rate(HR) ED20; format: functional; in short: as §1
[10] = Selectivity ratio of compound as ratio of ED15 relative to mean arterial blood pressure(MABP) ED20; format: functional; in short: as §1
[11] = Selectivity ratio of Compound as ratio of ED15 relative to iliac vascular resistance(IVR) ED30; format: functional; in short: as §1
[12] = species on record: Canis familiaris; assay: Renal vascular resistance was calculated as the ratio of the mean arterial blood pressure / mean renal blood flow; Highly significant activity; format: functional, organism-based; conditions: Canis lupus familiaris
[13] = tested on: Rattus norvegicus; assay: Central dopaminergic activity against contralateral rotation(1000) in lesioned rats(po) in 2 h; format: functional; in short: as §2
[14] = species on record: Canis familiaris; assay: Renal vascular resistance was calculated as the ratio of the mean arterial blood pressure / mean renal blood flow; Significant activity; format: functional, organism-based; conditions: Canis lupus familiaris
[15] = tested on: Rattus norvegicus; assay: Central dopaminergic activity for minimum concentration which produced 500 rotations at the dose of 10 mg/kg (i.p.) in 2 h; I=Inactive; format: functional, organism-based; design: dose 10 mg/kg; in short: as §3
[16] = tested on: Rattus norvegicus; assay: Central dopaminergic activity for minimum concentration which produced 500 rotations at the dose of 10 mg/kg (i.p.) in 2 h; format: functional; conditions: route intraperitoneal; in short: as §3
[17] = species on record: Rattus norvegicus; assay: Adenylase cyclase activity in rat striatal membranes at the concentration of 10e-7; format: functional; conditions: Striatum, Membrane
[18] = species on record: Canis familiaris; assay: Renal blood flow was measured in dogs; I=Inactive; format: functional, organism-based; conditions: Canis lupus familiaris; Kidney
[19] = species on record: Canis familiaris; assay: Renal blood flow was measured in dogs; Significant activity; format: functional, organism-based; conditions: Canis lupus familiaris; Kidney
[20] = tested on: Rattus norvegicus; assay: Central dopaminergic activity against contralateral rotation(1000) in lesioned rats at the dose of 6 mg/kg (p.o.) in 2 h; I=Inactive
[21] = species on record: Rattus norvegicus; assay: Central dopaminergic activity against contralateral rotation(500) in lesioned rats(ic) in 2 h; format: functional; in short: as §3

| Compound | RBF [1] | RVR [2] | RVR ED15 [3] | Decrease RVR [4] | DA response [5] | DA response [6] | RD500 [8] | Ratio [9] | Ratio [10] | Ratio [11] | RVR [12] | RD1000 [13] | also measured |
| --- | --- | --- | --- | --- | --- | --- | --- | --- | --- | --- | --- | --- | --- |
| Br.C=CCN1CCc2c(cc(O)c(O)c2Cl)C(c2cccc(Cl)c2)C1 (stereo not drawn) | Highly significant activity | inactive | 0.022 mg/kg | 38% | 83% | 92% | 0.11 mg/kg | >6072 | >6072 | > 6070 |  |  | RD1000 [7]: 1160 turns/2 h |
| Br.CCN1CCc2c(cc(O)c(O)c2Cl)C(c2ccccc2)C1 (stereo not drawn) | Highly significant activity |  | 0.045 mg/kg | 16% | 55% | 48% | 0.015 mg/kg | >6072 | 18 | 0.1 | Significant activity | 4.9 mg/kg |  |
| Br.C=CCN1CCc2c(cc(O)c(O)c2Cl)C(c2ccc(Cl)c(O)c2)C1 (stereo not drawn) | Highly significant activity |  | 0.019 mg/kg | 39% |  |  |  | >319 | >319 |  |  |  | RVR [14]: Significant activity; RD500 [15]: inactive |
| Cl.Oc1cc2c(c(Cl)c1O)CCN(Cc1ccco1)CC2c1ccccc1 (stereo not drawn) | Highly significant activity |  | 0.2 mg/kg | 26% | 82% | 41% |  | >6072 | >6072 | > 6070 | Significant activity |  | Contralateral turns in 2 h [16]: 611 turns/2 h |
| Br.C=CCN1CCc2c(cc(O)c(O)c2Cl)C(c2cccc(C)c2)C1 (stereo not drawn) | Highly significant activity |  |  |  | 96% |  | 0.04 mg/kg |  |  |  | Significant activity | 3 mg/kg | DA response [17]: 86% |
| Br.CCCCN1CCc2c(cc(O)c(O)c2Cl)C(c2ccccc2)C1 (stereo not drawn) |  | inactive |  |  | 90% | 85% |  |  |  |  |  |  | RBF [18]: inactive; Contralateral turns in 2 h [16]: 611 turns/2 h |
| Br.CN1CCc2c(cc(O)c(O)c2Cl)C(c2cccc(Cl)c2)C1 (stereo not drawn) |  | inactive |  |  | 13% | 22% | 0.03 mg/kg |  |  |  |  | 3.2 mg/kg | RBF [18]: inactive |
| Br.Cc1ccc(C2CNCCc3c2cc(O)c(O)c3Cl)cc1 (stereo not drawn) |  | inactive |  |  | 42% | 23% |  |  |  |  |  |  | RBF [18]: inactive; Contralateral turns in 2 h [16]: 420 turns/2 h |
| Cl.Oc1cc2c(c(Cl)c1O)CCN(Cc1cccs1)CC2c1ccccc1 (stereo not drawn) |  |  |  |  | 64% | 51% | 0.063 mg/kg |  |  |  |  | 5.8 mg/kg | RBF [19]: Significant activity; RVR [14]: Significant activity |
| Br.Oc1ccc(C2CNCCc3c2cc(O)c(O)c3Cl)cc1Br (stereo not drawn) |  |  | 0.002 mg/kg | 26% |  |  |  | >2995 | >2995 | 15 |  |  |  |
| Br.Oc1cc2c(c(Cl)c1O)CCNCC2c1cccc(Cl)c1 (stereo not drawn) | Highly significant activity | inactive |  |  | 90% | 82% | 0.3 mg/kg |  |  |  |  |  | RD1000 [7]: 602 turns/2 h |
| Oc1cc2c(c(Cl)c1O)CCN(Cc1ccco1)CC2c1cccc(Cl)c1 (stereo not drawn) |  | inactive |  |  |  |  |  |  |  |  |  |  | RBF [19]: Significant activity; RD1000 [20]: inactive |
| Br.Oc1cc2c(c(Cl)c1O)CCNCC2c1ccccc1 (stereo not drawn) | Active |  | 0.0035 mg/kg | 39% |  |  | 0.03 mg/kg |  |  |  | Active | 4.04 mg/kg | RD500 [21]: 0.22 ug rat-1 |
| Br.Oc1cc(C2CNCCc3c2cc(O)c(O)c3Cl)ccc1Cl (stereo not drawn) | Highly significant activity |  | 0.061 mg/kg | 25% |  |  |  | >249 | >249 | > 249 | Significant activity |  | RD500 [15]: inactive |
| CC(=O)Oc1cc2c(c(Cl)c1OC(C)=O)CCN(C)CC2c1ccccc1.Cl (stereo not drawn) |  | inactive |  |  |  |  | 0.025 mg/kg |  |  |  |  | 2.2 mg/kg | RBF [18]: inactive |
| Br.OCCN1CCc2c(cc(O)c(O)c2Cl)C(c2ccccc2)C1 (stereo not drawn) |  | inactive | 0.0045 mg/kg | 42% |  |  |  | >6072 | >6072 | 929 |  |  | RBF [19]: Significant activity; Contralateral turns in 2 h [16]: 1310 turns/2 h |
